Results collected from several papers.
Lines come from different studies, so protocols differ.
Target: Serine/threonine-protein kinase Sgk1 (SGK1, Homo sapiens, UniProt O00141)
Sequence (O00141 1-431, as in one of the studies): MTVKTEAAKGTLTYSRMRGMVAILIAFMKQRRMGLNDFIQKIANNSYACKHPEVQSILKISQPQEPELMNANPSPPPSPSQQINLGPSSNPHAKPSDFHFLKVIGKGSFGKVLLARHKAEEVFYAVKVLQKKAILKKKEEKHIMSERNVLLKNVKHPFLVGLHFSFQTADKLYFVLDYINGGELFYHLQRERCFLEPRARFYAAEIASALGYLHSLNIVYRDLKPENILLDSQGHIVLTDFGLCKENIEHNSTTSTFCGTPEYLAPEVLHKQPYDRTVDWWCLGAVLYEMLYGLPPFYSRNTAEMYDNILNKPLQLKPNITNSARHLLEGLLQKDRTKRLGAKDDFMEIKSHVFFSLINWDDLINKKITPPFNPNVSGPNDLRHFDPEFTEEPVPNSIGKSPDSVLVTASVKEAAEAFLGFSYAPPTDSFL

For O=C(c1ccc(Nc2nccc(-c3cc4ccccc4s3)n2)cc1)N1CCC(N2CCCC2)CC1, the remaining binding was 1.1% (binding; competition with immobilised ligand; 1 µM).
For Cc1nc(Cc2cccc(C(F)(F)F)c2)sc1-c1ccc(C(N)=O)nc1, the remaining binding was 100% (cell-free assay; competition with immobilised ligand; 1 µM).
c1cnn2ncc(-c3ccnc(N4CCC45COC5)n3)c2c1 has a remaining binding of 55% (binding; 1 µM).
CNC(=O)[C@@H]1CC[C@@H](n2c(-c3ccc4cnccc4c3)nc3ccc(C(=O)NCc4cccc(C(N)=O)c4)cc32)C1 gave a remaining binding of 94% (binding; competition with immobilised ligand; 1 µM).
O=C(N[C@H]1CCCCC/C=C\C2C[C@@]2(C(=O)O)NC(=O)[C@@H]2C[C@@H](Oc3ccncc3)CN2C1=O)OC1CCCC1 (stereo partly shown) gave a remaining binding of 100% (binding; competition with immobilised ligand; 1 µM).
The remaining binding of CCN1CCN(Cc2ccc(C(=O)Nc3ccc(C)c(Oc4ccc5c(c4)CC(=O)N5)c3)cc2C(F)(F)F)CC1 is reported as 79% (binding; competition with immobilised ligand; 1 µM).
Cc1cnn2ncc(-c3ccnc(N(C)C)n3)c2c1 gave a remaining binding of 73% (binding; 1 µM).
The remaining binding of C[C@@H](c1ccc(-n2cnc3c(N)ncnc32)cc1)N1CCc2nn(C)c(Cc3ccccc3)c2C1=O is reported as 61% (binding; competition with immobilised ligand; 0.1 µM).
With O=C(NCc1ncc(C(F)(F)F)cc1Cl)c1ccc2c(c1)C1(CCS(=O)(=O)CC1)[C@@H](C1CC1)N2S(=O)(=O)c1ccc(F)cc1 the remaining binding was 77% (cell-free assay; competition with immobilised ligand; 1 µM).
O=C(NCCCN1CCOCC1)c1ccc(Nc2ncc(Cl)c(-c3ccc(Cl)s3)n2)cc1 has a remaining binding of 5.8% (binding; competition with immobilised ligand; 1 µM).
The remaining binding of CC1CCCN1c1nccc(-c2cnn3ncccc23)n1 (stereo not shown) is reported as 86% (binding; 1 µM).
CCCCN(CCCC)C(=O)CN1C[C@@H](c2cc(OC)c3c(c2)OCO3)[C@H](C(=O)O)[C@H]1CC(C)(C)CCC has a remaining binding of 77.6% (cell-free assay; competition with immobilised ligand; 1 µM).
The remaining binding of N[C@@H]1CCN(c2nccc(-c3cnn4ncccc34)n2)C1 is reported as 100% (binding; 1 µM).
With O=C(c1ccc(Nc2ncc(Cl)c(-c3cc4ccccc4s3)n2)cc1)N1CCC(N2CCCC2)CC1 the remaining binding was 0.1% (binding; competition with immobilised ligand; 1 µM).
For Cc1cc(NC(=O)c2cccc(S(F)(F)(F)(F)F)c2)cc(-n2ccn3nc(-c4cccnc4)cc23)c1, the remaining binding was 81.3% (cell-free assay; competition with immobilised ligand; 1 µM).
For C[C@H]1CCN(c2nccc(-c3cnn4ncccc34)n2)C1, the remaining binding was 68% (binding; 1 µM).
FC(F)(F)Oc1cccc(-c2cnc3ccc(-c4ccncc4)nn23)c1 has a remaining binding of 75% (binding; competition with immobilised ligand; 5 µM).
CC1=C(C#N)[C@@H](c2ccc3[nH]nc(C)c3c2)C(C#N)=C(c2ccc(Cl)cc2)N1 has a remaining binding of 100% (cell-free assay; competition with immobilised ligand; 1 µM).
The remaining binding of CN(C)c1nccc(-c2cnn3ncccc23)n1 is reported as 69% (binding; 1 µM).
O=C(Nc1c[nH]nc1C(=O)NC1CCNCC1)c1cc(F)cc(F)c1 has a remaining binding of 100% (binding; competition with immobilised ligand; 1 µM).
CN(C)c1ncc(F)c(-c2cnn3ncccc23)n1 has a remaining binding of 79% (binding; 1 µM).
For COc1ncc2cc3ccccc3nc2c1C#N, the remaining binding was 94% (cell-free assay; competition with immobilised ligand; 5 µM).
